Screening results as filed in PubChem BioAssay.
A selection: hits, their analogues and other compounds. The true share with any hit is near 1.6%.
MT1-MMP act inh = blocks activation of human MT1-MMP; P50281; HT1080 RFP-PRO-GFP cells, GFP/RFP ratio fluorescence, overnight; percent of plate control window, DMSO zero; GFP/RFP ratio change, % at 20 µM; 360,000 tested, 0.061% active; AID 651647;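 active means GFP/RFP ratio change of at least 30% with cell ATP level not reduced by more than half and red fluorescence within 50% of control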
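Assay system: HT1080 RFP-PRO-GFP cells. Benchmarks: DMSO vehicle wells and RFP-L50D-GFP reporter cell wells. Times: overnight cell settling, then overnight compound exposure, 37 °C, 5% CO2. Compound: 20 µM single dose, 1% DMSO. Read-out basis: GFP/RFP fluorescence ratio.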
Rin1-Abl PPI inh = blocks binding of human Rin1 to Abl | TR-FRET Rin1/Abl binding, biochemical | inhibition, % at 7.35 µM | 360,000 tested, 0.4% active | AID 588664; in the data active means inhibition above about 5%, passing the limit was not always enough
TbMetRS inhib = blocks T. brucei methionyl-tRNA synthetase activity. purified T. brucei MetRS, ATP depletion, Kinase-Glo luminescence. inhibition, % at 11.9 µM. 360,000 tested, 0.4% active. AID 624268;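 active means inhibition above a per-plate cutoff of the control wells' mean inhibition plus 3 SD, cut at about 5.5% in these data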;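 further: 0% = DMSO wells median and 100% = median of wells with control inhibitor compound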
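technique = Kinase-Glo luminescence, ATP depletion format | system = purified MetRS (methionyl-tRNA synthetase) enzyme from Trypanosoma brucei | timing = 15 min preincubation, 2 h reaction, all 25 °C | evaluation = percent inhibition versus plate control medians | dosing = single dose, 11.9 µM final nominal, 0.9% final DMSO | also added = substrates ATP, L-methionine and bulk Escherichia coli tRNA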
SKN-1 inh = C. elegans SKN-1 inhibition | C. elegans VP596 Pgst-4::GFP/RFP ratio, acrylamide-induced, 24 h | inhibition, % at 21.8 µM | 360,000 tested, 0.49% active | AID 624304;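 active means interference check ratio from 0.5 to 1.5 plus GFP to RFP signal ratio inhibition reaching or exceeding a fixed threshold, cut at about 30% in these data, passing the limit was not always enough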
Arrestin-AP2 inh = blocks beta-arrestin peptide binding to AP2 adaptin | inhibition, % at 10 µM | AID 504490 | FITC-arrestin peptide / GST-AP2 beads, flow cytometry; AP2 beta2 appendage carries R879A mutation | 340,000 tested, 0.31% active;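 active means inhibition above a set limit, near 3 SD of compounds lacking own fluorescence, cut at about 54% in these data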;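 further: plate controls were DMSO wells for no effect and 5 µM unlabelled arrestin peptide for full effect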
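Measured by: flow cytometry, FL1 (488/535 nm); Material: AP2 appendage R879A on GSH beads; Evaluation: percent response; Timing: pre-incubation 12 min, peptide binding 1 h, room temperature; Also added: 50 nM FITC-arrestin peptide; Medium: PBS with 0.05% Tween 20 and 0.1% BSA.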
Active calls of the source: *; / = no result shown.

SMILES | MT1-MMP act inh | Rin1-Abl PPI inh | TbMetRS inhib | SKN-1 inh | Arrestin-AP2 inh
Cc1cc(Br)cn2c(CC(=O)N3CCCCC3)c(-c3ccc(F)cc3)nc12 | -3 | / | -1 | 11 | /
C=CC12CN(C)C3C4COC(CC41)C1(C(=O)Nc4ccccc41)C32 (centres undefined) | -1 | 2 | 0 | 12 | /
CCCCN1C(=O)/C(=C/c2ccc(N(C)C)cc2)C(=O)N(Cc2ccco2)C1=O | -63 | 2 | 0 | 40* | -7
CCOC(=O)[C@@H]1[C@H]2COc3ccc(Br)cc3[C@H]2N2C(=O)N(c3cccc(C)c3)C(=O)[C@]12C | 0 | 2 | 0 | 0 | -5
O=C1NC(=S)NC(=O)C1=Cc1ccc(Br)s1 | -13 | 2 | 0 | 20 | 8
CCN(CC)C(=O)c1ccc(NC(=O)c2cccc(S(=O)(=O)N3CCN(Cc4ccccc4)CC3)c2)cc1 | -7 | 4 | -1 | -21 | 12
Oc1ccc(/C=N/NP(=S)(c2ccccc2)c2ccccc2)cc1 | -2 | 1 | 0 | 38* | 2
CSCCC(c1nnnn1-c1ccc2c(c1)OCCO2)N1CCC(n2c(=O)[nH]c3ccccc32)CC1 (centres undefined) | -14 | 10 | -1 | -12 | /
C=CCN1C(=O)C2(C(C(=O)OCC)=C(N)Oc3ccccc32)C2=C1CCCC2=O (centres undefined) | 5 | -2 | 0 | 37* | -1
O=c1[nH]c2ccccc2n1C1CCN(C(c2cc3ccccc3o2)c2nnnn2Cc2ccccc2)CC1 (centres undefined) | -35 | 1 | 0 | 10 | /
Cc1ccc(-n2c(O)c(C=Nc3ccc(S(=O)(=O)N(C)C)cc3)c(=O)[nH]c2=O)cc1 | -207 | 1 | 0 | 34* | 28
Cc1cccc(N2C(=O)NC(=O)/C(=C/c3cc4c(cc3[N+](=O)[O-])OCO4)C2=O)c1 | -3 | -3 | 0 | -18 | 18
O=C1NC2C(=CC(O)C(O)C2O)c2cc3c(c(O)c21)OCO3 (centres undefined) | -38 | -3 | 0 | 55* | -2
COc1ccc(C(c2nnnn2C(C)(C)C)N2CCC3(CC2)C(=O)NCN3c2ccccc2)cc1 (centres undefined) | -1 | 5 | 0 | 1 | /
C=CCN1Cc2ccccc2-n2nncc2C1 | 5 | 3 | 0 | -2 | /
O=C1C=C(N2CC2)c2ccccc2C1=O | 19 | -6 | 1 | 37* | /
CCN(CC)c1ccc(/C=C2\C(=O)NC(=O)N(Cc3ccco3)C2=O)cc1 | -35 | -2 | -1 | 48* | -9
CCCCN1C(=O)/C(=C\c2ccco2)C(=O)N(CCc2ccccc2)C1=O | -14 | -1 | 0 | -5 | 1
COc1ccc(CN2CCCC(C(=O)c3cccc(Cl)c3)C2)cc1 (centres undefined) | -1 | -2 | -1 | 43* | -6
CCOC(=O)[C@]12Cc3cc4ccccc4cc3[C@H]1N(Cc1ccccc1)C(=O)c1ccccc12 | -17 | / | 0 | 6 | /
C=C(C)[C@@]12OC3(c4ccccc4)O[C@@H]1C1[C@@H]4O[C@]4(CO)[C@@H](O)[C@]4(O)C(=O)C(C)=C[C@H]4[C@@]1(O3)[C@H](C)[C@H]2OC(=O)/C=C/C=C/c1ccccc1 (some centres undefined) | -18 | 2 | -1 | 70* | 11
OCC[n+]1c2ccccc2nc2ccc(N3CCOCC3)cc21 | 11 | -13 | -1 | 38* | -1
O=[N+]([O-])c1ccc(N2CCOCC2)c2c1no[n+]2[O-] | -157 | -21 | 0 | 21 | /
O=P1(c2ccccc2)CC=CC1 | 3 | 1 | 1 | -9 | /
COc1cc(N2CCOCC2)ccc1/C=C1\C(=O)NC(=O)N(C2CCCCC2)C1=O | 1 | -4 | 0 | 50* | 5
SMILES | MT1-MMP act inh | Rin1-Abl PPI inh | TbMetRS inhib | SKN-1 inh | Arrestin-AP2 inh
O=C1NC2C(O)C(O)C(O)C(O)C2c2cc3c(c(O)c21)OCO3 (centres undefined) | -41 | 0 | 0 | 32 | 3
C=CCn1c(C)c(C=C2C(=O)NC(=O)NC2=O)c2ccccc21 | 2 | -2 | -1 | 40* | 11
O=C1NC2C(=CC(O)C(O)C2O)c2cc3c(cc21)OCO3 (centres undefined) | -42 | 2 | 0 | 40* | -19
Cc1ccccc1N1C(=O)NC(=O)/C(=C\c2cc(Br)c(N3CCOCC3)o2)C1=O | -123 | -3 | 0 | 38* | -4
Cc1cccc(N2C(=O)NC(=O)/C(=C\c3ccc4c(c3)CCCN4Cc3ccccc3)C2=O)c1 | -6 | 1 | 1 | 40* | -2
CC1=C(O)C(=O)C=C2C1=CC=C1C2(C)CCC2(C)C3CC(C)(C(=O)O)CCC3(C)CCC12C (centres undefined) | -21 | 7 | 0 | -17 | 4
CN1C(=O)/C(=C\c2ccc(Br)s2)C(=O)NC1=S | / | -1 | 0 | 37* | 25
CC(C)(C)c1cc(C=C(C#N)C#N)cc(C(C)(C)C)c1O | 5 | -1 | -1 | 42* | 17
CC1C(=O)CC2(C(C)C)CC12 (centres undefined) | 4 | -2 | 1 | 0 | /
N#CC(C#N)=Cc1ccc(O)c(O)c1 | 0 | -6 | -2 | -23 | -3
O=c1[nH]c2ccccc2n1C1CCN(C(CCc2ccccc2)c2nnnn2C2CCCC2)CC1 (centres undefined) | -27 | 11 | 0 | 6 | /
Cc1cc(N(CCCl)CCCl)ccc1C=Cc1ccncn1 | -107 | -18 | 0 | 42* | 2
COc1ccc(CN2CCN(c3ccccc3F)CC2)cc1O | -2 | 1 | 0 | 46* | 0
Cc1ccccc1N1C(=O)NC(=O)/C(=C/c2ccc(N3CCOCC3)o2)C1=O | -48 | -13 | -1 | 19 | 8
CSc1ncc(CN2CCCC(C(=O)c3cccc(Cl)c3)C2)cn1 (centres undefined) | -2 | 0 | 0 | 3 | 6
Cc1cc2c(C(C)C)c(O)c(O)c(C=O)c2c(O)c1-c1c(C)cc2c(C(C)C)c(O)c(O)c(C=O)c2c1O | 18 | 16* | 1 | 10 | /
CN1C(=O)C(=Cc2sc(=O)n(-c3ccccc3)c2N2CCCCC2)C(=O)N(C)C1=O | -65 | -4 | 0 | 38* | 6
CNC(=O)Oc1cccc(-c2cn3cc(OC(=O)NC)ccc3n2)c1 | / | 2 | 0 | 50* | 15
O=c1[nH]c2ccccc2n1C1CCN(Cc2ccc(-c3[nH]c4cc5ncnc5cc4nc3-c3ccccc3)cc2)CC1 | 0 | / | 0 | 9 | /
